Data: article PMC11758009 (Scientific Reports, 2025)

Assays:
[1] = tested on: LAT1, LAT2, LAT3, LAT4, B^0AT1, ATB^0,+; conditions: cited from earlier work
B^0AT1 = B^0AT1 (Homo sapiens, UniProt Q695T7); test: Xenopus oocyte expression system, L-[14C]leucine uptake by B0AT1; assay type: cell-based; conditions: 1 and 10 µM compound; 50 µM substrate; 30 min; ND96
Summary of the method: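 B⁰AT1 cRNA (25 ng/oocyte) co-injected with equimolar collectrin cRNA into defolliculated Xenopus laevis oocytes, assayed 2–4 days later. Uptake of 50 µM L-[¹⁴C]leucine over 30 min at room temperature in ND96 (pH 7.5), with test compound at 1 or 10 µM. Water-injected oocytes served as controls. Scintillation counting; mean ± S.D., n = 5–13, three oocyte batches.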

y^+LAT2 = y^+LAT2 (Homo sapiens, UniProt Q92536); test: Xenopus oocyte expression system, L-[14C]leucine uptake by y+LAT2; assay type: cell-based; conditions: 1 and 10 µM compound; 50 µM substrate; 30 min; ND96
Summary of the method: (§1)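 Defolliculated Xenopus laevis oocytes injected with transporter cRNA (25 ng/oocyte) plus equimolar 4F2hc cRNA, and assayed 2–4 days later. Uptake of 50 µM L-[¹⁴C]leucine at room temperature with test compound at 1 or 10 µM. Buffers were ND96 (pH 7.5) or a Na⁺-free version with choline chloride in place of NaCl. Scintillation counting; mean ± S.D., n = 5–13, three oocyte batches.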

SNAT5 = SNAT5 (Homo sapiens, UniProt Q8WUX1); test: Xenopus oocyte expression system, L-[14C]glutamine uptake by SNAT5; assay type: cell-based; conditions: 1 and 10 µM compound; 50 µM substrate; 30 min; ND96
Summary of the method: (§2)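 Defolliculated Xenopus laevis oocytes injected with transporter cRNA (25 ng/oocyte), assayed 2–4 days after injection. Uptake at room temperature of 50 µM radiolabelled substrate with test compound at 1 or 10 µM. Buffers were ND96 (pH 7.5) for Na⁺-dependent transport, or a Na⁺-free version with choline chloride. Scintillation counting; mean ± S.D., n = 5–13, three independent oocyte batches.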

S2-LAT2 cells = conditions: LAT2-expressing cells; cited from earlier work
LAT1 [2] = target: T1, LAT1 (Homo sapiens, UniProt Q01650); test: Sustained inhibition assay; assay type: cell-based; conditions: reduction in inhibition over first 10 min after washout relative to 0 min
Summary of the method: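 HEK293-hLAT1 cells exposed to test compound or 0.6% DMSO control in culture medium for 30 min at 37 °C. Washed three times and kept in fresh medium for 0, 10, 20, 30 or 60 min or 24 h. Then rinsed with Na⁺-free HBSS and given 1 µM L-[¹⁴C]leucine for 1 min. Uptake taken as % of control at each time. Reduction rate = (%uptake 10 min – %uptake 0 min)/(100 – %uptake 0 min) × 100. Three independent experiments, each in quadruplicate.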
Target sequence in this assay (Q01650 whole entry): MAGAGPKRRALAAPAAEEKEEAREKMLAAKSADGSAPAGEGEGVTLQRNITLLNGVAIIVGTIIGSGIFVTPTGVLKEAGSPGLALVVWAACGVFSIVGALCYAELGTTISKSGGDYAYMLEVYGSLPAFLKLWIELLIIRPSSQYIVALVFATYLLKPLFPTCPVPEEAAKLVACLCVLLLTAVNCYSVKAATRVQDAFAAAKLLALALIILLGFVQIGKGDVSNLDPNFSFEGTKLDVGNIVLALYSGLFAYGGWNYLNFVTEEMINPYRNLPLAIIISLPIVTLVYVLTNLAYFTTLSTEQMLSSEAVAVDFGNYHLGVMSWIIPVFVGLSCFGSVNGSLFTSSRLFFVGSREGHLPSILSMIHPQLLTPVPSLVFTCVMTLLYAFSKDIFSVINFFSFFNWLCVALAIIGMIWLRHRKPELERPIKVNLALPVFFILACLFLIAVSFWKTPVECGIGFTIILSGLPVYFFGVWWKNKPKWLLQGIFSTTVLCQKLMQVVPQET
Target sequence in this assay (P08195 103-630 partner): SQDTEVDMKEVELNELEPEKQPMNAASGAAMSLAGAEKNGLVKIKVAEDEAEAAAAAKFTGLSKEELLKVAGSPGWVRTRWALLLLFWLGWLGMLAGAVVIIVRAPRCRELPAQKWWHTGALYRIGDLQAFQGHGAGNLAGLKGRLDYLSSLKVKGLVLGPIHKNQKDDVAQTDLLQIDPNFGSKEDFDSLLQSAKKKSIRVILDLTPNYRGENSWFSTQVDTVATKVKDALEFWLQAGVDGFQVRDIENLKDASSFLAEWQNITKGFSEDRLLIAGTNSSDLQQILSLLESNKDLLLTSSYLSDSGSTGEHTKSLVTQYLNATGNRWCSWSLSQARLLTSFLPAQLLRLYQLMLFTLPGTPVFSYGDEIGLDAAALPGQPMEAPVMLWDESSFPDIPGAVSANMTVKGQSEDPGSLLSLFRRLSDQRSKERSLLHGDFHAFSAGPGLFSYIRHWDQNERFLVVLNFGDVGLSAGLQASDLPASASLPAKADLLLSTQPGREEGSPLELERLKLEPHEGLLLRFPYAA

SNAT3 = SNAT3 (Homo sapiens, UniProt Q99624); test: Xenopus oocyte expression system, L-[14C]glutamine uptake by SNAT3; assay type: cell-based; conditions: 1 and 10 µM compound; 50 µM substrate; 30 min; ND96
Summary of the method: as §2

S2-LAT1 cells = conditions: LAT1-expressing cells; cited from earlier work
[3] = liver; cited from earlier work
[4] = patients with advanced solid tumors; cited from earlier work
LAT3 = LAT3 (Homo sapiens, UniProt O75387); test: Xenopus oocyte expression system, L-[14C]leucine uptake by LAT3; assay type: cell-based; conditions: 1 and 10 µM compound; 50 µM substrate; 30 min
Summary of the method: as §2

ASCT2 = ASCT2 (Homo sapiens, UniProt Q15758); test: Xenopus oocyte expression system, L-[14C]alanine uptake by ASCT2; assay type: cell-based; conditions: 1 and 10 µM compound; 50 µM substrate; 30 min; ND96
Summary of the method: as §2

y^+LAT1 = y^+LAT1 (Homo sapiens, UniProt Q9UM01); test: Xenopus oocyte expression system, L-[14C]leucine uptake by y+LAT1; assay type: cell-based; conditions: 1 and 10 µM compound; 50 µM substrate; 30 min; ND96
Summary of the method: as §1

HEK293-hLAT1 cells = test: Cell proliferation assay; assay type: cell-based; conditions: Homo sapiens, 72 h, read-out: GI50 (proliferation)
Summary of the method: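 HEK293 cells stably expressing human LAT1, kept in MEM with 10% FBS, non-essential amino acids and G418 (0.9 mg/mL) at 37 °C and 5% CO₂. Seeded at 1.5 × 10³ cells/well on poly-D-lysine and treated next day with test compound (0.003–30 µM) for 72 h. CCK-8 read-out. Inhibition = (C–T)/(C–T₀) × 100, with T₀ at 0 h. GI50 from curve fit; mean ± S.D., n = 4.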

SNAT4 = SNAT4 (Homo sapiens, UniProt Q969I6); test: Xenopus oocyte expression system, L-[14C]alanine uptake by SNAT4; assay type: cell-based; conditions: 10 µM compound; 50 µM substrate; 30 min; ND96
Summary of the method: as §2

SNAT2 = SNAT2 (Homo sapiens, UniProt Q96QD8); test: Xenopus oocyte expression system, L-[14C]alanine uptake by SNAT2; assay type: cell-based; conditions: 1 and 10 µM compound; 50 µM substrate; 30 min; ND96
Summary of the method: as §2

LAT1 [5] = target: T1, LAT1; test: Inhibition of L-[14C]leucine uptake in HEK293-hLAT1 cells; assay type: cell-based
Summary of the method: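 HEK293-hLAT1 cells grown 2 days on poly-D-lysine, then preincubated 10 min at 37 °C in Na⁺-free choline-HBSS (HEPES, pH 7.4). L-[¹⁴C]leucine (1–400 µM) uptake for 1 min, with test compound added from DMSO alongside the substrate at two levels (0.1/0.5 or 1/5 µM) or with DMSO alone. Cells washed ice-cold, lysed in NaOH, counted by scintillation, normalised to BCA protein. Michaelis–Menten and Lineweaver–Burk fits gave Ki; mean ± S.D., n = 4.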
Target sequence in this assay (Q01650 whole entry): as the sequence (Q01650 whole entry) above
Target sequence in this assay (P08195 103-630 partner): as the sequence (P08195 103-630 partner) above

SNAT1 = SNAT1 (Homo sapiens, UniProt Q9H2H9); test: Xenopus oocyte expression system, L-[14C]alanine uptake by SNAT1; assay type: cell-based; conditions: 1 and 10 µM compound; 50 µM substrate; 30 min; ND96
Summary of the method: as §2

LAT4 = LAT4 (Homo sapiens, UniProt Q8N370); test: Xenopus oocyte expression system, L-[14C]leucine uptake by LAT4; assay type: cell-based; conditions: 1 and 10 µM compound; 50 µM substrate; 30 min
Summary of the method: as §2

human LAT2 = human LAT2 (Homo sapiens, UniProt Q9UHI5); test: Inhibition of L-[14C]alanine uptake in HEK293-hLAT2 cells; assay type: cell-based; conditions: 0.1, 1 and 10 µM compound, 1 µM L-[14C]alanine
Summary of the method: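 Stable HEK293-hLAT2 cells were seeded at 2.4 × 10⁵ cells/well on poly-D-lysine and grown 2 days. They were pre-incubated 10 min at 37 °C in Na⁺-free HBSS (choline chloride, 25 mM HEPES, pH 7.4). Uptake of 1 µM L-[¹⁴C]alanine ran for 1 min, with test compound (from DMSO stocks) added together with substrate. Cells were washed ice-cold, lysed in 0.1 N NaOH, counted by liquid scintillation, and lysate protein was measured by BCA.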

TAT1 = TAT1 (Homo sapiens, UniProt Q8TF71); test: Xenopus oocyte expression system, L-[14C]tyrosine uptake by TAT1; assay type: cell-based; conditions: 1 and 10 µM compound; 50 µM substrate; 30 min; Na+-free
Summary of the method: (§3)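 Defolliculated Xenopus laevis oocytes injected with transporter cRNA (25 ng/oocyte) or with water as control, assayed 2–4 days after injection. Uptake over 30 min at room temperature of 50 µM labelled substrate: L-[¹⁴C]leucine for ATB0,+, L-[¹⁴C]tyrosine for TAT1, L-[¹⁴C]cystine for b0,+. Test compound at 1 or 10 µM. Scintillation counting; mean ± S.D., n = 5–13, three oocyte batches.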

LAT2 = LAT2 (Homo sapiens, UniProt Q9UHI5); test: Xenopus oocyte expression system, L-[14C]alanine uptake by LAT2; assay type: cell-based; conditions: 1 and 10 µM compound; 50 µM substrate; 30 min
Summary of the method: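 Defolliculated Xenopus laevis oocytes were injected with polyadenylated human LAT2 cRNA (25 ng/oocyte) plus equimolar 4F2hc cRNA. Water-injected oocytes served as controls. After 2–4 days, oocytes took up 50 µM ¹⁴C-labelled substrate for 30 min at room temperature, with or without test compound, in ND96 (pH 7.5) or its Na⁺-free choline chloride version. Radioactivity was determined by liquid scintillation counting.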

HEK293-hLAT2 cells = test: Cell proliferation assay; assay type: cell-based, human; conditions: 72 h, 0.003-30 µM
Summary of the method: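 HEK293 cells stably expressing human LAT2, kept under G418 selection at 37 °C and 5% CO₂, were seeded at 1.5 × 10³ cells/well on poly-D-lysine. Next day they were exposed to test compound for 72 h, and cell number was read with CCK-8. Inhibition was calculated as (C – T)/(C – T₀) × 100, with T₀ taken at 0 h. GI₅₀ is the concentration giving 50% inhibition. Mean ± S.D., n = 4.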

ASCT1 = ASCT1 (Homo sapiens, UniProt P43007); test: Xenopus oocyte expression system, L-[14C]alanine uptake by ASCT1; assay type: cell-based; conditions: 1 and 10 µM compound; 50 µM substrate; 30 min; ND96
Summary of the method: as §2

ATB^0,+ = ATB^0,+ (Homo sapiens, UniProt Q9UN76); test: Xenopus oocyte expression system, L-[14C]leucine uptake by ATB0,+; assay type: cell-based; conditions: 1 and 10 µM compound; 50 µM substrate; 30 min; ND96
Summary of the method: as §3

LAT1 [6] = target: T1, LAT1; test: Temperature-dependent uptake of 14C-labeled compound in HEK293-hLAT1 cells; assay type: cell-based; conditions: 1 µM 14C-labeled compound, 1 min, 37 °C vs on ice
Summary of the method: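 HEK293-hLAT1 cells in Na⁺-free HBSS given 1 µM ¹⁴C-labelled test compound, or 1 µM L-[¹⁴C]leucine for comparison, for 1 min on ice or at 37 °C. Cell-associated radioactivity measured by scintillation counting of the lysate.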
Target sequence in this assay (Q01650 whole entry): as the sequence (Q01650 whole entry) above
Target sequence in this assay (P08195 103-630 partner): as the sequence (P08195 103-630 partner) above

LAT1 [7] = target: T1, LAT1; test: Xenopus oocyte expression system, L-[14C]leucine uptake by LAT1; assay type: cell-based; conditions: 50 µM substrate, 30 min, Na+-free
Summary of the method: as §1
Target sequence in this assay (Q01650 whole entry): as the sequence (Q01650 whole entry) above
Target sequence in this assay (P08195 102-630 partner): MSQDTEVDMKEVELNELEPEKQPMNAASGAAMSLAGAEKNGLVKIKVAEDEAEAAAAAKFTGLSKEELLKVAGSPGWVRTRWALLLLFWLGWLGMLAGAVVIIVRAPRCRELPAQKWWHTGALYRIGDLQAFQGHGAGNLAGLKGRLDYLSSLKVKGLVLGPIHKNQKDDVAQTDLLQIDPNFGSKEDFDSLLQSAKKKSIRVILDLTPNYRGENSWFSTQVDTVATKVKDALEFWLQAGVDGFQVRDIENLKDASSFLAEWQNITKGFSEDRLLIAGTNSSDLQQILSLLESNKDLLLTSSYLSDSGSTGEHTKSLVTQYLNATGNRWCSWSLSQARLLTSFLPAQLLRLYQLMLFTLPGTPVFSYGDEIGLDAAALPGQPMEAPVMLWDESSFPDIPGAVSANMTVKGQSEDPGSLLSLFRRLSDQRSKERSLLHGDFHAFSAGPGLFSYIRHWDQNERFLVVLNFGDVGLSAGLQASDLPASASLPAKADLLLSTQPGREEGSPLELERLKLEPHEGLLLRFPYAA

biliary tract cancer = conditions: phase II, patients with biliary tract cancer; cited from earlier work
b^0,+ = test: Xenopus oocyte expression system, L-[14C]cystine uptake by b0,+; assay type: cell-based; conditions: 1 and 10 µM compound; 50 µM substrate; 30 min; Na+-free
Summary of the method: as §3

SNAT1, sequence (Q9H2H9 whole entry): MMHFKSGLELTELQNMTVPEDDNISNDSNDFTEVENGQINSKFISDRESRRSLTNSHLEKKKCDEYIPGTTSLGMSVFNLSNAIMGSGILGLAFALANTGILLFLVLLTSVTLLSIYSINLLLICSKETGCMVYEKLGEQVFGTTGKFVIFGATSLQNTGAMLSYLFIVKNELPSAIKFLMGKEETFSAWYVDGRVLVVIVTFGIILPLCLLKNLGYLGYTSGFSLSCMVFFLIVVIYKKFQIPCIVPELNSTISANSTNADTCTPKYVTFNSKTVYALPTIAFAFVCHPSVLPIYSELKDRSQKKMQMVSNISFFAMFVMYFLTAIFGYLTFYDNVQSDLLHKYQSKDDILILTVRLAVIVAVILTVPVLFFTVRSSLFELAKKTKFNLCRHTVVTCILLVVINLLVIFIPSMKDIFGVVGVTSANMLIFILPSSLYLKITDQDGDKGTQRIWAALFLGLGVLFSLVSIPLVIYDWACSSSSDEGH
B^0AT1, sequence (Q695T7 whole entry): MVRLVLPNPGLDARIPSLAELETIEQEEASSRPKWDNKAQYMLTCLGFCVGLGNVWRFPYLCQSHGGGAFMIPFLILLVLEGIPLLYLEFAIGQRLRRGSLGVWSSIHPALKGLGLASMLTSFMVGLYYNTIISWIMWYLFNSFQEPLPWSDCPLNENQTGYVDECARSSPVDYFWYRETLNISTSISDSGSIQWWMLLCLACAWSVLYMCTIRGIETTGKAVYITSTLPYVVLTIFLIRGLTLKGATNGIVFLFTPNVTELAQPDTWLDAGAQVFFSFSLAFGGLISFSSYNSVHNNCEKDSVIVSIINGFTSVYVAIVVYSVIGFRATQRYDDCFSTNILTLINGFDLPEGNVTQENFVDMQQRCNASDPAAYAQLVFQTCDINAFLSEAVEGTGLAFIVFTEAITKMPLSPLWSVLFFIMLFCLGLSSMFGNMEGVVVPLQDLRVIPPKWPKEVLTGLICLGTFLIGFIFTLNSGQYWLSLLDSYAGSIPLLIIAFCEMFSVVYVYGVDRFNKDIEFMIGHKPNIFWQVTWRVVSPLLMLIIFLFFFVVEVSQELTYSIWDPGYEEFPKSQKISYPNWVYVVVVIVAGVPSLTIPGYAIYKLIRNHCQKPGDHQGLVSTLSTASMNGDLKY
B^0AT1, sequence (Q9HBJ8 15-222 partner): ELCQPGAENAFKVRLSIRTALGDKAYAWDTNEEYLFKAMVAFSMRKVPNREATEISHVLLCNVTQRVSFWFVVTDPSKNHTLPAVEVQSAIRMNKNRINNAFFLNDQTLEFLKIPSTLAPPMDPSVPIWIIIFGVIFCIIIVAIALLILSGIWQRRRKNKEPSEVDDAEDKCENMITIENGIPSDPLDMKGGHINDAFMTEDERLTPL
ASCT2, sequence (Q15758 whole entry): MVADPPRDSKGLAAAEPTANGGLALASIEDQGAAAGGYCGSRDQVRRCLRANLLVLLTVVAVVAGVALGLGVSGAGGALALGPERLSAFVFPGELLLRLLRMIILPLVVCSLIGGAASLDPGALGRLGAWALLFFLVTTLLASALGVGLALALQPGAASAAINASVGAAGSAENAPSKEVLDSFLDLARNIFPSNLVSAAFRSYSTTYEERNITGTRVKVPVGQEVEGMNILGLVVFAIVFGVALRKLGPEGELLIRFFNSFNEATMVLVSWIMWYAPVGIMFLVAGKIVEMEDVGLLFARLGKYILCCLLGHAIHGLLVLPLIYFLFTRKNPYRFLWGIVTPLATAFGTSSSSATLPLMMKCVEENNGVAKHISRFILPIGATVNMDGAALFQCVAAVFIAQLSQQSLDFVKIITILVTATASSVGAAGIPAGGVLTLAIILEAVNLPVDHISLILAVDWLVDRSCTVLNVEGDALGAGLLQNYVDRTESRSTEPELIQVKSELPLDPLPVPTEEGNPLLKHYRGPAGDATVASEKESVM
LAT2, sequence (Q9UHI5 whole entry): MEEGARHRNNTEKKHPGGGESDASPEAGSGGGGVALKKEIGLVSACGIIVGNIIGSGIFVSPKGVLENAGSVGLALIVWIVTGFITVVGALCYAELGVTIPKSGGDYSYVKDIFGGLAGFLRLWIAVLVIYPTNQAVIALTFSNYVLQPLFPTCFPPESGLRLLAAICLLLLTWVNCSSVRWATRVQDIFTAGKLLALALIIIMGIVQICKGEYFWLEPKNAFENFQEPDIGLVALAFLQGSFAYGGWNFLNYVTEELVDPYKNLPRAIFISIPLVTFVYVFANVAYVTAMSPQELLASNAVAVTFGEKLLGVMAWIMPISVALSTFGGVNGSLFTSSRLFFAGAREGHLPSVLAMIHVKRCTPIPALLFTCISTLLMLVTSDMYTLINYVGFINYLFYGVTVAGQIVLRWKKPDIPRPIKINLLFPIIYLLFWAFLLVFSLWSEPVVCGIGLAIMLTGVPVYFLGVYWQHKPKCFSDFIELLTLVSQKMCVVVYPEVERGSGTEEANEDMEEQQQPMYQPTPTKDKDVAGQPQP
LAT2, sequence (P08195 102-630 partner): as the sequence (P08195 102-630 partner) above
human LAT2, sequence (Q9UHI5 whole entry): as the sequence (Q9UHI5 whole entry) above
human LAT2, sequence (P08195 103-630 partner): as the sequence (P08195 103-630 partner) above

NC1(C(=O)O)CC2CCC1C2 (centres unmarked) [BCH]
Transporters inhibited [1]: inhibit not only all system L transporters (LAT1, LAT2, LAT3, LAT4) but also B^0AT1 (system B^0) and ATB^0,+ (system B^0,+)

Nc1cc(COc2c(Cl)cc(C[C@H](N)C(=O)O)cc2Cl)c2oc(-c3ccccc3)nc2c1 [nanvuranlat, (2S)-2-amino-3-[4-[(5-amino-2-phenyl-1,3-benzoxazol-7-yl)methoxy]-3,5-dichlorophenyl]propanoic acid]
Inhibition of B0AT1-mediated L-[14C]leucine uptake (B^0AT1): Neither compound inhibited
Inhibition of y+LAT2-mediated L-[14C]leucine uptake (y^+LAT2): Neither compound inhibited
Inhibition of SNAT5-mediated L-[14C]glutamine uptake (SNAT5): no significant inhibition
Growth inhibition of S2-LAT2 cells (S2-LAT2 cells): minimal effects
Inhibition reduction rate (LAT1 [2]): 29.8%
Inhibition of SNAT3-mediated L-[14C]glutamine uptake (SNAT3): no significant inhibition
Growth inhibition of S2-LAT1 cells (S2-LAT1 cells): potently inhibited the growth
Metabolism [3]: rapidly metabolized to its N-acetyl derivative in the liver
Safety profile in clinical trials [4]: acceptable safety profile
Inhibition of LAT3-mediated L-[14C]leucine uptake (LAT3): no inhibitory effects
Inhibition of ASCT2-mediated L-[14C]alanine uptake (ASCT2): no significant inhibition
Inhibition of y+LAT1-mediated L-[14C]leucine uptake (y^+LAT1): Neither compound inhibited
GI50 (HEK293-hLAT1 cells): 1830 ± 310 nM
Inhibition of SNAT4-mediated L-[14C]alanine uptake (SNAT4): non-significant trend towards inhibition
Inhibition of SNAT2-mediated L-[14C]alanine uptake (SNAT2): no significant inhibition
Ki (LAT1 [5]): 38.7 ± 5.1 nM
Inhibition of LAT1-mediated L-[14C]leucine uptake (LAT1 [5]; 0.1, 1 and 10 µM compound, 1 µM L-[14C]leucine, HEK293-hLAT1): inhibited LAT1 in a concentration-dependent manner
Mode of LAT1 inhibition (Lineweaver-Burk plot) (LAT1 [5]; HEK293-hLAT1, L-[14C]leucine): competitive inhibitors
Inhibition of SNAT1-mediated L-[14C]alanine uptake (SNAT1): no significant inhibition
Inhibition of LAT4-mediated L-[14C]leucine uptake (LAT4): no inhibitory effects
Inhibition of LAT2-mediated L-[14C]alanine uptake (human LAT2): neither compound exhibited inhibitory effects on LAT2
Inhibition of TAT1-mediated L-[14C]tyrosine uptake (TAT1): Neither compound inhibited
Inhibition of LAT2-mediated L-[14C]alanine uptake (LAT2): neither nanvuranlat nor N-acetyl-nanvuranlat inhibited
Inhibition of proliferation (HEK293-hLAT2 cells): neither compound exhibited an inhibitory effect
Inhibition of ASCT1-mediated L-[14C]alanine uptake (ASCT1): no significant inhibition
Inhibition of ATB0,+-mediated L-[14C]leucine uptake (ATB^0,+): Neither compound inhibited
Temperature dependence of cell-associated radioactivity (transport by LAT1) (LAT1 [6]): not transported by LAT1
Inhibition of LAT1-mediated L-[14C]leucine uptake (LAT1 [7]; 1 µM compound): significantly inhibited
Inhibition of LAT1-mediated L-[14C]leucine uptake (LAT1 [7]; 10 µM compound): significantly inhibited
Primary endpoint (progression-free survival) (biliary tract cancer): met its primary endpoint of improving progression-free survival
Inhibition of b0,+-mediated L-[14C]cystine uptake (b^0,+): Neither compound inhibited
